From ChEMBL document CHEMBL3351263, “Synthesis and biological evaluation of novel marine-derived indole-based 1,2,4-oxadiazoles derivatives as multifunctional neuroprotective agents” (2015)
Calls of active or inactive are those of the source. The rule behind the calls is not given here.

What was measured:
SH-SY5Y [1] = test: Neuroprotective activity in human SH-SY5Y cells assessed as inhibition Abeta25-35-induced reduction of cell viability at 1 uM compound pretreated for 2 hrs before induction cell viability measured after 24 hrs (reference value: 69.77%); format: functional
SH-SY5Y [2] = test: Neuroprotective activity in human SH-SY5Y cells assessed as inhibition Abeta25-35-induced reduction of cell viability at 10 uM compound pretreated for 2 hrs before induction cell viability measured after 24 hrs (reference value: 69.77%); format: functional
SH-SY5Y [3] = test: Neuroprotective activity in human SH-SY5Y cells assessed as inhibition H2O2-induced damage measured as cell viability at 100 uM measured after 24 hrs; format: functional
Procedure, shortened: (§1)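 Human SH-SY5Y cells were subjected to H2O2-induced damage, with compounds at 1 or 10 μM and L-NAC at 100 μM as the positive control. Cell viability was compared with control and with H2O2-only wells. Data are mean ± SD, n = 3-6.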

SH-SY5Y [4] = test: Neuroprotective activity in human SH-SY5Y cells assessed as inhibition H2O2-induced damage measured as cell viability at 10 uM measured after 24 hrs; format: functional; procedure, shortened: as §1
SH-SY5Y [5] = test: Neuroprotective activity in human SH-SY5Y cells assessed as inhibition H2O2-induced damage measured as cell viability at 1 uM measured after 24 hrs; format: functional, cell-based; procedure, shortened: as §1
SH-SY5Y [6] = test: Neuroprotective activity in human SH-SY5Y cells assessed as inhibition OGD-induced injuries measured as cell viability at 10 uM measured after 24 hrs; format: functional
Procedure, shortened: (§2)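 Oxygen-glucose deprivation (OGD) injury was applied to human SH-SY5Y cells, with compounds at 1 μM or higher. Cell viability, or its increase, was compared with control and with OGD-only wells. Data are mean ± SD, n = 3-6.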

SH-SY5Y [7] = test: Neuroprotective activity in human SH-SY5Y cells assessed as inhibition OGD-induced injuries measured as cell viability at 1 uM measured after 24 hrs; format: functional; procedure, shortened: as §2
SH-SY5Y [8] = test: Neuroprotective activity in human SH-SY5Y cells assessed as inhibition OGD-induced injuries measured as increase in cell viability at 1 uM measured after 24 hrs; format: functional; procedure, shortened: as §2
A549 = test: Cytotoxicity against human A549 cells by MTT assay; format: functional
Procedure, shortened: (§3)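 Cells were exposed to compound at 10 μM, and cytotoxicity was expressed as percent inhibition of growth.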

[9] = Cytotoxicity against human HL60 cells by MTT assay; format: functional, HL-60; procedure, shortened: as §3
SH-SY5Y [10] = test: Neuroprotective activity in human SH-SY5Y cells assessed as inhibition Abeta25-35-induced reduction of cell viability at 10 uM after 24 hrs by SRB assay; format: functional

Row | SMILES | Activity (SH-SY5Y [1]) | Activity (SH-SY5Y [2]) | further results
1 | CN1CCN(c2ccc(-c3ccc(-c4noc(Cc5c[nH]c6ccccc56)n4)o3)cc2)CC1 | inactive | inactive | –
2 | Cc1cccc(-c2ccc(-c3noc(Cc4c[nH]c5ccccc45)n3)o2)c1 | inactive | inactive | –
3 | c1ccc2c(Cc3nc(-c4ccc(-c5ccc(N6CCOCC6)cc5)o4)no3)c[nH]c2c1 | inactive | inactive | –
4 | CC(=O)N[C@@H](CS)C(=O)O [ACETYLCYSTEINE] | – | – | Activity (SH-SY5Y [3]): 89.2%
5 | CC(C)c1ccc(-c2ccc(-c3noc(Cc4c[nH]c5ccccc45)n3)o2)cc1 | inactive | 93.3% | –
6 | Oc1ccc(-c2ccc(-c3noc(Cc4c[nH]c5ccccc45)n3)o2)cc1 | inactive | inactive | –
7 | CN(C)c1ccc(-c2ccc(-c3noc(Cc4c[nH]c5ccccc45)n3)o2)cc1 | inactive | inactive | Activity (SH-SY5Y [4]): 98%; Activity (SH-SY5Y [5]): inactive
8 | Clc1ccc(-c2ccc(-c3noc(Cc4c[nH]c5ccccc45)n3)o2)cc1 | inactive | 83.9% | –
9 | Nc1ccc(-c2cccc(-c3noc(Cc4c[nH]c5ccccc45)n3)c2)cc1 | inactive | 106% | Activity (SH-SY5Y [6]): inactive
10 | Brc1ccc(-c2ccc(-c3noc(Cc4c[nH]c5ccccc45)n3)o2)cc1 | inactive | 83.5% | –
11 | CCc1ccc(-c2ccc(-c3noc(Cc4c[nH]c5ccccc45)n3)o2)cc1 | inactive | 100% | –
12 | OCc1ccc(-c2ccc(-c3noc(Cc4c[nH]c5ccccc45)n3)o2)cc1 | inactive | 92.1% | –
13 | Cc1ccc(-c2ccc(-c3noc(Cc4c[nH]c5ccccc45)n3)o2)cc1 | inactive | 80.3% | –
14 | CC(C)(C)c1ccc(-c2ccc(-c3noc(Cc4c[nH]c5ccccc45)n3)o2)cc1 | inactive | 92.1% | –
15 | Cc1ccccc1-c1ccc(-c2noc(Cc3c[nH]c4ccccc34)n2)o1 | inactive | inactive | –
16 | CCOc1ccc(-c2ccc(-c3noc(Cc4c[nH]c5ccccc45)n3)o2)cc1 | inactive | 89.1% | Activity (SH-SY5Y [4]): 98%; Activity (SH-SY5Y [7]): 80.6%; Activity (SH-SY5Y [5]): inactive; Activity (SH-SY5Y [6]): 76.2%
17 | Fc1ccc(-c2ccc(-c3noc(Cc4c[nH]c5ccccc45)n3)o2)cc1 | inactive | 84.8% | –
18 | c1ccc(-c2ccc(-c3noc(Cc4c[nH]c5ccccc45)n3)o2)cc1 | inactive | inactive | –
19 | COc1ccc(-c2ccc(-c3noc(Cc4c[nH]c5ccccc45)n3)o2)cc1 | inactive | 91.5% | Activity (SH-SY5Y [4]): 98%; Activity (SH-SY5Y [5]): inactive
20 | Nc1ccc(-c2ccc(-c3noc(Cc4c[nH]c5ccccc45)n3)s2)cc1 | inactive | inactive | –
21 | Nc1ccc(-c2ccc(-c3noc(Cc4c[nH]c5ccccc45)n3)o2)cc1 | inactive | 92.4% | Activity (SH-SY5Y [8]): 18.96%; inhibition (INH) (A549): 2%; inhibition (INH) [9]: 26%
22 | N#Cc1ccc(-c2ccc(-c3noc(Cc4c[nH]c5ccccc45)n3)o2)cc1 | inactive | 93.3% | –
23 | O=C(O[C@@H]1Cc2c(O)cc(O)cc2O[C@@H]1c1cc(O)c(O)c(O)c1)c1cc(O)c(O)c(O)c1 [EPIGALOCATECHIN GALLATE] | – | 96.2% | –
24 | Nc1ncc(-c2ccc(-c3noc(Cc4c[nH]c5ccccc45)n3)o2)cn1 | inactive | inactive | inhibition (INH) (A549): 2%; inhibition (INH) [9]: 26%
25 | CCCOc1ccc(-c2ccc(-c3noc(Cc4c[nH]c5ccccc45)n3)o2)cc1 | 90% | 115.5% | Activity (SH-SY5Y [10]): 94%; Activity (SH-SY5Y [4]): 98%; Activity (SH-SY5Y [7]): 80.4%; Activity (SH-SY5Y [5]): inactive; Activity (SH-SY5Y [6]): 84.1%
26 | CCCc1ccc(-c2ccc(-c3noc(Cc4c[nH]c5ccccc45)n3)o2)cc1 | 89.7% | 114.2% | Activity (SH-SY5Y [10]): 96%
